# Like-named read-outs stand apart in the source and are kept apart here.
# Columns and labels:
# [1] = system: Japanese patients with advanced solid tumors; experiment: Safety assessment; format: in vivo, human
# Method in brief: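 Patients took oral test compound daily (capsule or tablet, q.d. or b.i.d.) in 28-day cycles until progression, intolerable toxicity or withdrawal. AEs graded by CTCAE v4.0, alongside regular laboratory tests, physical examination, vital signs, weight and periodic ECG. Safety set: patients with at least one dose and at least one valid postbaseline safety assessment.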
# [2] = system: Japanese patients with advanced solid tumors; format: in vivo, human; settings: for DLT event: one patient
# Method in brief: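 Open-label phase I at two Japanese centres; oral test compound given q.d. or b.i.d. as capsule or tablet in 28-day cycles, escalated by a 2-parameter Bayesian logistic regression model with overdose control. DLT: grade 3 or 4 AE or abnormal laboratory value (CTCAE v4.0), not attributed to disease, intercurrent illness or co-medication, within the first 28 days. MTD: highest dose not expected to cause DLT in >33% of patients.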
# [3] = Plasma pharmacokinetics of capmatinib; format: in vivo, human; settings: for AUC / Cmax: 400 mg, 400 mg b.i.d., day 15; for AUC: Mean AUCtau; for Cmax: Mean Cmax
# [4] = system: advanced solid tumors; experiment: Tumor assessment by CT/MRI according to RECIST version 1.1; format: in vivo, human; settings: investigator assessed; eight of 44 patients
# [5] = system: MET kinase versus other kinases (panel of 57 human kinases); settings: cited from earlier work
# [6] = system: MET-dependent (amplified/autocrine) tumor models; settings: at tolerable doses; cited from earlier work
# [7] = study CINC280X2103; ref data on file; cited from earlier work
# [8] = system: MET; settings: read-out: IC50 (MET, biochemical); cited from earlier work
# [9] = regardless of relationship, all patients, n = 44
# [10] = regardless of study drug relationship, all patients
# [11] = human, plasma, oral, capsule group
# [12] = human, plasma, oral, tablet group
structure (smiles),measurement,setting,value
CNC(=O)c1ccc(-c2cnc3ncc(Cc4ccc5ncccc5c4)n3n2)cc1F [capmatinib],Patients with one or more dose interruptions,[1]; 21 patients,47.7%
same,AE requiring dose adjustment and/or interruption,[1]; 26 of 44 patients,59.1%
same,Overall tolerability,"[1]; Japanese patients, overall",well tolerated
same,Changes in vital signs and ECG intervals,[1]; all patients,no clinically meaningful changes or trends
same,"Colitis ulcerative, grade 3/4 suspected to be drug-related",[1]; all patients,1 n
same,Decreased appetite requiring dose adjustment and/or interruption,[1]; all patients,6.8%
same,"Decreased appetite, suspected to be drug-related",[1]; all patients,29.5%
same,"Depression, grade 3/4 suspected to be drug-related",[1]; all patients,1 n
same,"Diarrhea, suspected to be drug-related",[1]; all patients,20.5%
same,"Hypophosphatemia, grade 3/4 suspected to be drug-related",[1]; all patients,1 n
same,"Increased ALT and AST, grade 3/4 suspected to be drug-related",[1]; all patients,1 n
same,"Increased GGT, grade 3/4 suspected to be drug-related",[1]; all patients,1 n
same,Increased blood creatinine requiring dose adjustment and/or interruption,[1]; all patients,20.5%
same,"Increased blood creatinine, suspected to be drug-related",[1]; all patients,45.5%
same,"Lung infection, grade 3/4 suspected to be drug-related",[1]; all patients,1 n
same,Nausea requiring dose adjustment and/or interruption,[1]; all patients,13.6%
same,"Nausea, suspected to be drug-related",[1]; all patients,31.8%
same,On-treatment deaths (within 28 days after discontinuation),[1]; all patients,No on‐treatment deaths
same,Patients experiencing one or more AE,[1]; all patients,95.5%
same,QTcB increase from baseline of more than 30 ms,[1]; all patients,three
same,Treatment-emergent prolongation of QTcB of more than 450 ms,[1]; all patients,three
same,Treatment-emergent prolongation of QTcB of more than 480 ms,[1]; all patients,one
same,Vomiting requiring dose adjustment and/or interruption,[1]; all patients,6.8%
same,"Vomiting, suspected to be drug-related",[1]; all patients,29.5%
same,AE leading to discontinuation,"[1]; all patients, n = 44",4 (9.1) n (%)
same,AE requiring dose interruption and/or reduction,"[1]; all patients, n = 44",26 (59.1) n (%)
same,"AE requiring dose interruption and/or reduction, Suspected to be drug-related","[1]; all patients, n = 44",17 (38.6) n (%)
same,All deaths (incl. more than 28 days after discontinuation),"[1]; all patients, n = 44",1 (2.3) n (%)
same,On-treatment deaths (up to 28 d after discontinuation),"[1]; all patients, n = 44",0 n (%)
same,"Patients experiencing ≥1 AE, Suspected to be drug-related","[1]; all patients, n = 44",37 (84.1) n (%)
same,SAE,"[1]; all patients, n = 44",7 (15.9) n (%)
same,"SAE, Suspected to be drug-related","[1]; all patients, n = 44",2 (4.5) n (%)
same,Total number of patients experiencing ≥1 AE,"[1]; all patients, n = 44",42 (95.5) n (%)
same,Discontinuation due to AE (all grades),[1]; four of 44 patients,9.1%
same,AE suspected to be drug-related,"[1]; mainly grade 1/2, 37 patients",84.1%
same,Patients with dose interrupted only once,[1]; nine patients,20.5%
same,Tolerability,[1]; p.o. 400 mg b.i.d. in tablet formulation,well tolerated
same,"Anemia, All grades",[1]; [9],7 (15.9) n (%)
same,"Anemia, Grade 3/4",[1]; [9],0 n (%)
same,"Any AE, All grades",[1]; [9],42 (95.5) n (%)
same,"Any AE, Grade 3/4",[1]; [9],15 (34.1) n (%)
same,"Constipation, All grades",[1]; [9],7 (15.9) n (%)
same,"Constipation, Grade 3/4",[1]; [9],0 n (%)
same,"Decreased appetite, All grades",[1]; [9],18 (40.9) n (%)
same,"Decreased appetite, grade 3/4",[1]; [9],3 (6.8) n (%)
same,"Diarrhea, All grades",[1]; [9],11 (25.0) n (%)
same,"Diarrhea, Grade 3/4",[1]; [9],0 n (%)
same,"Edema peripheral, All grades",[1]; [9],9 (20.5) n (%)
same,"Edema peripheral, Grade 3/4",[1]; [9],1 (2.3) n (%)
same,"Fatigue, All grades",[1]; [9],7 (15.9) n (%)
same,"Fatigue, Grade 3/4",[1]; [9],0 n (%)
same,"Hypoalbuminemia, All grades",[1]; [9],10 (22.7) n (%)
same,"Hypoalbuminemia, grade 3/4",[1]; [9],2 (4.5) n (%)
same,"Increased blood creatinine, All grades",[1]; [9],23 (52.3) n (%)
same,"Increased blood creatinine, Grade 3/4",[1]; [9],0 n (%)
same,"Malaise, All grades",[1]; [9],8 (18.2) n (%)
same,"Malaise, Grade 3/4",[1]; [9],0 n (%)
same,"Nausea, All grades",[1]; [9],21 (47.7) n (%)
same,"Nausea, Grade 3/4",[1]; [9],0 n (%)
same,"Pyrexia, All grades",[1]; [9],8 (18.2) n (%)
same,"Pyrexia, Grade 3/4",[1]; [9],0 n (%)
same,"Vomiting, All grades",[1]; [9],17 (38.6) n (%)
same,"Vomiting, Grade 3/4",[1]; [9],0 n (%)
same,Grade 3/4 AE,"[1]; regardless of study drug relationship, 15 patients",34.1%
same,"Ascites, grade 3/4",[1]; [10],4.5%
same,"Decreased appetite, all grades",[1]; [10],40.9%
same,"Decreased appetite, grade 3/4",[1]; [10],6.8%
same,"Diarrhea, all grades",[1]; [10],25.0%
same,"Hypoalbuminemia, all grades",[1]; [10],22.7%
same,"Hypoalbuminemia, grade 3/4",[1]; [10],4.5%
same,"Hyponatremia, grade 3/4",[1]; [10],9.1%
same,"Hypophosphatemia, grade 3/4",[1]; [10],4.5%
same,"Increased GGT, grade 3/4",[1]; [10],4.5%
same,"Increased blood creatinine, all grades",[1]; [10],52.3%
same,"Nausea, all grades",[1]; [10],47.7%
same,"Peripheral edema, all grades",[1]; [10],20.5%
same,"Vomiting, all grades",[1]; [10],38.6%
same,Grade 3/4 AE suspected to be drug-related,[1]; seven patients,15.9%
same,Patients with one dose reduction,[1]; three patients,6.8%
same,MTD,[2]; escalated up to 400 mg b.i.d. tablet and 600 mg b.i.d. capsule,not reached
same,DLT event,[2]; 400 mg b.i.d. tablet,grade 3 depression
same,DLT event,[2]; 600 mg b.i.d. capsule,grade 2 suicidal ideation
same,"Highest studied dose determined to be safe, tablet","[2]; tablet formulation, single agent",400 mg b.i.d.
same,Patients permanently discontinued owing to DLT,[2]; two patients,5.1%
same,Median Tmax,"[3]; day 15, tablet",1.0 h
same,Tmax,"[3]; human, plasma, oral",1 h
same,AUC,[3]; [11],11000 ng·h/mL
same,AUC,[3]; [12],31400 ng·h/mL
same,Cmax,[3]; [11],1980 ng/mL
same,Cmax,[3]; [12],7570 ng/mL
same,Steady state achieved,[3]; pre-dose concentrations generally stable after day 15,≤ 15 days
same,Best overall response of SD,[4],18.2%
same,selectivity for MET kinase versus other kinases,[5],10 000 fold
same,Effect on MET-dependent tumor models,[6],causes regression
same,Cmax geometric mean ratio (tablet vs capsule),[7],3.0
same,IC50,[8],0.13 nM

# Reference: PMC6447844 (Cancer Science, 2019)
